≈ marks a conversion by molar mass, not a printed value.
Legend:
[1] = system: Moraxella catarrhalis; assay: Antibacterial activity against Moraxella catarrhalis BC-3531; format: functional
[2] = system: Streptococcus pneumoniae; assay: Antibacterial activity against fluoroquinolone resistance Streptococcus pneumoniae SP3765; format: functional
[3] = Volume of distribution in rat at 1 mg/kg, iv; format: ADME, organism-based; set-up: dose 1 mg/kg, route intravenous; settings: in vivo, read-out: Vdss
[4] = Clearance in rat at 1 mg/kg, iv; format: ADME, organism-based; set-up: dose 1 mg/kg, route intravenous; settings: in vivo
[5] = system: Rattus norvegicus; assay: AUC in rat at 1 mg/kg, iv; format: ADME, organism-based, Plasma; set-up: dose 1 mg/kg, route intravenous; settings: in vivo
[6] = system: Haemophilus influenzae; assay: Antibacterial activity against Haemophilus influenzae HI3542; format: functional; settings: HI-3542
[7] = system: Staphylococcus aureus; assay: Antibacterial activity against Staphylococcus aureus SA2552; format: functional
[8] = system: Streptococcus pneumoniae; assay: Antibacterial activity against Streptococcus pneumoniae SV1; format: functional
[9] = system: Staphylococcus aureus; assay: Antibacterial activity against Staphylococcus aureus UC76; format: functional
[10] = Half life in rat at 1 mg/kg, iv; format: ADME, organism-based; set-up: dose 1 mg/kg, route intravenous; settings: in vivo
[11] = Cmax in rat at 5 mg/kg, po; format: ADME, organism-based; set-up: dose 5 mg/kg, route oral; settings: in vivo
[12] = Bioavailability in rat at 5 mg/kg, po; format: ADME, organism-based; settings: in vivo
[13] = target: Voltage-gated inwardly rectifying potassium channel KCNH2 (Homo sapiens, UniProt Q12809); assay: Displacement of [3H]dofetilide from human ERG by fliter binding assay
Sequence of Voltage-gated inwardly rectifying potassium channel KCNH2 (Q12809 whole entry): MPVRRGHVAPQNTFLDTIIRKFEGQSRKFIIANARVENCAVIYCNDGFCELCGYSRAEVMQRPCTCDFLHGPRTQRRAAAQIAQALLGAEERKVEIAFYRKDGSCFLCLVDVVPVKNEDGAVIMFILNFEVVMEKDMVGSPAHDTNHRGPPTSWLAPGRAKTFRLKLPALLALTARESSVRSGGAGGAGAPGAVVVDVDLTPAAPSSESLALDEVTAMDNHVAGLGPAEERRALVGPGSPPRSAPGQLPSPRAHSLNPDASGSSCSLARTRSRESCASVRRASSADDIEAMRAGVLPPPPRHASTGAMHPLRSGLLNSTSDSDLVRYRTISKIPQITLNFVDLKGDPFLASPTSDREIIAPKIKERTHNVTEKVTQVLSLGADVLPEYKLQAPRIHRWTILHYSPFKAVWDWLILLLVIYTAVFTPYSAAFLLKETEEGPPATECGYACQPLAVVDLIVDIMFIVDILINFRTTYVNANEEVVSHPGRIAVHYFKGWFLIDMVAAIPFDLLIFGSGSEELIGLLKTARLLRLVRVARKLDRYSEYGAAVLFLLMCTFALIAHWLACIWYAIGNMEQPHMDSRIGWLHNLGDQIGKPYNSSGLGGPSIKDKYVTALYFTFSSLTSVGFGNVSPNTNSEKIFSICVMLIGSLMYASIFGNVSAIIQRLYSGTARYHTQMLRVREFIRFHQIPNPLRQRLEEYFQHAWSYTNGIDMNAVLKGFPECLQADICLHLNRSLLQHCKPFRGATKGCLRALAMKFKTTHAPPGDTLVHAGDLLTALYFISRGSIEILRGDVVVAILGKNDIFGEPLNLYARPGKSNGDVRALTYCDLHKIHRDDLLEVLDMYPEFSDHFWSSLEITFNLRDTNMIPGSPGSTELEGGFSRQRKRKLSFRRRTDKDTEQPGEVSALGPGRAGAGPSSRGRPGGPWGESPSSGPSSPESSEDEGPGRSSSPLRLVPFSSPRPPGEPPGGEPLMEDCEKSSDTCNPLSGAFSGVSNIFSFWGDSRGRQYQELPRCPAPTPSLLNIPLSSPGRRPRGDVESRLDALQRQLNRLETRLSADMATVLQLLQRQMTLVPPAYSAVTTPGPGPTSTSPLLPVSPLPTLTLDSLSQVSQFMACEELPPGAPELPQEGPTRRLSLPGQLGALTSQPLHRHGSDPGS

[14] = target: hERG (KCNH2) (Homo sapiens, UniProt Q12809); assay: Displacement of [3H]dofetilide from human ERG at 300 uM; settings: probe [3H]dofetilide
Sequence of hERG (KCNH2) (Q12809 whole entry): as above
Summary of the method: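 Radioligand filter-binding assay measuring displacement of [3H]-dofetilide from the hERG channel, run as in a patent protocol.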

SMILES | MIC [1] | MIC [2] | Vd [3] | clearance [4] | AUC [5] | MIC [6] | MIC [7] | MIC [8] | MIC [9] | half-life [10] | Cmax [11] | bioavailability [12] | Ki [13] | inhibition at 300 µM [14]
Cc1c(N2CC(C)(CN)C2)c(F)cc2c(=O)c(C(=O)O)cn(C3CC3)c12 | 0.06 µg/mL (≈ 0.167 µM) | 2 µg/mL (≈ 5.56 µM) | 2.5 L/kg | 33 mL/min/kg | 2.5 ug/hr.ml | 0.015 µg/mL (≈ 0.0417 µM) | 0.06 µg/mL (≈ 0.167 µM) | 0.06 µg/mL (≈ 0.167 µM) | 0.06 µg/mL (≈ 0.167 µM) | 1.3 h | 300 ng/mL | 18% |  | 
COc1c(N2CC[C@@H](CNCCC#N)C2)ccc2c(=O)c(C(=O)O)cn(C3CC3)c12 | 1 µg/mL (≈ 2.44 µM) | 2 µg/mL (≈ 4.87 µM) |  |  |  | 0.25 µg/mL (≈ 0.609 µM) | 0.25 µg/mL (≈ 0.609 µM) | 0.125 µg/mL (≈ 0.305 µM) | 0.03 µg/mL (≈ 0.0731 µM) |  |  |  |  | 
CN[C@@H](CC#N)[C@@H]1CCN(c2c(F)cc3c(=O)c(C(=O)O)cn4c3c2OCC4C)C1 (stereo not given in full) | 0.25 µg/mL (≈ 0.603 µM) | 2 µg/mL (≈ 4.83 µM) |  |  |  | 0.03 µg/mL (≈ 0.0724 µM) | 0.125 µg/mL (≈ 0.302 µM) | 0.125 µg/mL (≈ 0.302 µM) | 0.06 µg/mL (≈ 0.145 µM) |  |  |  | > 150 µM | 19%
Cc1c(N2CC[C@@H]([C@H](C)NCCC#N)C2)c(F)cc2c(=O)c(C(=O)O)cn(C3CC3)c12 | 0.015 µg/mL (≈ 0.0352 µM) | 0.06 µg/mL (≈ 0.141 µM) |  |  |  | 0.03 µg/mL (≈ 0.0703 µM) | 0.008 µg/mL (≈ 0.0188 µM) | 0.008 µg/mL (≈ 0.0188 µM) | 0.002 µg/mL (≈ 0.00469 µM) |  |  |  | 72 µM | 
Cc1c(N2CC(C)(CNCCC#N)C2)c(F)cc2c(=O)c(C(=O)O)cn(C3CC3)c12 | 0.125 µg/mL (≈ 0.303 µM) | 2 µg/mL (≈ 4.85 µM) |  |  |  | 0.06 µg/mL (≈ 0.145 µM) | 0.03 µg/mL (≈ 0.0727 µM) | 0.125 µg/mL (≈ 0.303 µM) | 0.03 µg/mL (≈ 0.0727 µM) |  |  |  | > 150 µM | 18%
COc1c(N2CC[C@@H]([C@@H](N)CC#N)C2)ccc2c(=O)c(C(=O)O)cn(C3CC3)c12 | 0.125 µg/mL (≈ 0.315 µM) | 0.5 µg/mL (≈ 1.26 µM) | 0.5 L/kg | 16 mL/min/kg | 5.2 ug/hr.ml | 0.06 µg/mL (≈ 0.151 µM) | 0.06 µg/mL (≈ 0.151 µM) | 0.03 µg/mL (≈ 0.0757 µM) | 0.008 µg/mL (≈ 0.0202 µM) | 1.8 h | 1400 ng/mL | 22% | > 150 µM | 30%
COc1c(N2CC[C@@H]([C@@H](N)CC#N)C2)c(F)cc2c(=O)c(C(=O)O)cn(C3CC3)c12 | 0.03 µg/mL (≈ 0.0724 µM) | 0.125 µg/mL (≈ 0.302 µM) |  |  |  | 0.008 µg/mL (≈ 0.0193 µM) | 0.002 µg/mL (≈ 0.00483 µM) | 0.008 µg/mL (≈ 0.0193 µM) | 0.001 µg/mL (≈ 0.00241 µM) |  |  |  | > 150 µM | 29%
COc1c(N2CC[C@@H]([C@H](C)N)C2)ccc2c(=O)c(C(=O)O)cn(C3CC3)c12 | 0.06 µg/mL (≈ 0.162 µM) | 0.125 µg/mL (≈ 0.337 µM) |  |  |  | 0.125 µg/mL (≈ 0.337 µM) | 0.03 µg/mL (≈ 0.0808 µM) | 0.015 µg/mL (≈ 0.0404 µM) | 0.008 µg/mL (≈ 0.0215 µM) |  |  |  |  | 
CCC1(CNCCC#N)CN(c2c(F)cc3c(=O)c(C(=O)O)cn(C4CC4)c3c2C)C1 | 0.25 µg/mL (≈ 0.586 µM) | 2 µg/mL (≈ 4.69 µM) | 1 L/kg | 13 mL/min/kg | 6.5 ug/hr.ml | 0.06 µg/mL (≈ 0.141 µM) | 0.03 µg/mL (≈ 0.0703 µM) | 0.125 µg/mL (≈ 0.293 µM) | 0.03 µg/mL (≈ 0.0703 µM) | 1.4 h | 2600 ng/mL | 92% | > 150 µM | 25%
C[C@H]1COc2c(N3CCN(C)CC3)c(F)cc3c(=O)c(C(=O)O)cn1c23.C[C@H]1COc2c(N3CCN(C)CC3)c(F)cc3c(=O)c(C(=O)O)cn1c23.O [LEVOFLOXACIN] | 0.06 µg/mL |  |  |  |  | 0.015 µg/mL | 0.5 µg/mL |  | 0.125 µg/mL |  |  |  |  | 10%
COc1c(N2CC[C@@H]([C@H](C)NCCC#N)C2)c(F)cc2c(=O)c(C(=O)O)cn(C3CC3)c12 | 0.06 µg/mL (≈ 0.136 µM) | 0.125 µg/mL (≈ 0.282 µM) | 2.5 L/kg | 24 mL/min/kg | 3.5 ug/hr.ml | 0.06 µg/mL (≈ 0.136 µM) | 0.008 µg/mL (≈ 0.0181 µM) | 0.015 µg/mL (≈ 0.0339 µM) | 0.004 µg/mL (≈ 0.00904 µM) | 2.7 h | 1200 ng/mL | 70% | > 150 µM | 2%
CC1COc2c(N3CC[C@@H]([C@H](C)NCCC#N)C3)c(F)cc3c(=O)c(C(=O)O)cn1c23 (stereo not given in full) | 0.125 µg/mL (≈ 0.292 µM) | 0.25 µg/mL (≈ 0.583 µM) |  |  |  | 0.06 µg/mL (≈ 0.14 µM) | 0.03 µg/mL (≈ 0.07 µM) | 0.06 µg/mL (≈ 0.14 µM) | 0.015 µg/mL (≈ 0.035 µM) |  |  |  | > 150 µM | 10%
